Measured values as given in article PMC7529613 (International Journal for Parasitology: Drugs and Drug …, 2020).

What was measured:
T. gondii = T. gondii growth inhibitory assay; type: cell-based, Toxoplasma gondii; settings: for IC50: read-out: IC50 T. gondii (anti-Toxoplasma IC50); for selectivity ratio at 48 h: human, Selectivity index (SI) = Cytotoxicity IC50/Anti-parasitic IC50, HFF cytotoxicity IC50 / anti-Toxoplasma IC50
Summary of the method: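 YFP-expressing RH-strain tachyzoites (~3500/well) were added to confluent HFF in supplemented IMDM. Test compound in DMSO (20 μM single dose, or 0–8 μM / 0–40 μM series) was added immediately or 2 h post-infection. Atovaquone 0.48 μM was the positive control; DMSO the negative. After 48 h at 37 °C/5% CO2, parasite YFP fluorescence was quantified by microscopy. IC50 came from triplicate-mean dose–response curves. SI = HFF cytotoxicity IC50/anti-Toxoplasma IC50.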

Cytotoxicity assay [1] = type: cell-based; settings: human, uninfected HFF cells
Summary of the method: (§1)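 Confluent host cells were used: HCT-8 in phenol-red-free supplemented RPMI 1640, HFF in phenol-red-free DMEM with 10% FBS. Test compound in DMSO was added at 0–700 μM, with matched DMSO controls, for 48 h at 37 °C/5% CO2. WST-1 was added for 1 h in the dark and absorbance read at 420 nm. Viability inhibition was taken relative to DMSO. IC50 came from dose–response curves of triplicate means.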

Cryptosporidium = settings: read-out: anti-Cryptosporidium IC50; ref Li et al., 2019; cited from earlier work
Cytotoxicity assay [2] = type: cell-based; settings: human, uninfected HCT-8 cells
Summary of the method: as §1

C. parvum = C. parvum growth inhibitory assay; type: cell-based, Cryptosporidium parvum
Summary of the method: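 Sporozoites were excysted (HBSS, 60 min at 37 °C, then 1.5% sodium taurocholate, 60 min) and […]. 4 × 10^4 were added per well to confluent HCT-8 cells in supplemented RPMI-1640. […] After 72 h at 37 °C/5% CO2: fixed, antibody-stained, microscopy fluorescence quantified. […] Triplicate, ≥3 repeats.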

[3] = Toxoplasma gondii, HFF, 48 h, read-out: Inhibition of T. gondii growth

Compound | IC50 (T. gondii; Toxoplasma gondii, HFF, 48 h) | inhibition at 20 µM (T. gondii; [3]) | selectivity ratio at 48 h (T. gondii) | IC50 at 48 h (Cytotoxicity assay [1]) | other results
CC(C)=CCC/C(C)=C/CNC(=O)NC(=O)c1ccc(F)c(F)c1F [JS-2-20, (E)-N-((3,7-Dimethylocta-2,6-dien-1-yl)carbamoyl)-2,3,4-trifluorobenzamide] | 10.9 µM | ~80% | 5.7 | 62.6 µM | 
O=C(NC(=O)c1ccc(F)c(F)c1F)OC1C2CC3CC(C2)CC1C3 (stereo not drawn) [JS-2-35, Adamantan-2-yl (2,3,4-trifluorobenzoyl)carbamate] | 10.5 µM | ~80% | 5.6 | 59.2 µM | 
O=C(NC(=O)c1ccc(F)c(F)c1F)OC12CC3CC(CC(C3)C1)C2 [JS-2-49, Adamantan-1-yl (2,3,4-trifluorobenzoyl)carbamate] | 12.1 µM | ~90% | 5.4 | 65.5 µM | 
COc1ccccc1C(=O)NC(=O)NC(=O)c1ccccc1OC [JS-1-09, N,N′-Carbonylbis(2-methoxybenzamide)] | 1.21 µM | ~100% | ~53 | 64 µM | Inhibition of T. gondii growth (T. gondii; 8 μM compound, 48 h): almost completely inhibited; Selectivity index (SI) = Cytotoxicity IC50/Anti-parasitic IC50 (T. gondii; HFF cytotoxicity IC50 / anti-Toxoplasma IC50): 52.9
O=C1C(O)=C([C@H]2CC[C@H](c3ccc(Cl)cc3)CC2)C(=O)c2ccccc21 [atovaquone, reference compound] |  |  |  |  | inhibition at 0.5 µM (T. gondii; [3]): ~100%
NC[C@@H]1O[C@H](O[C@H]2[C@@H](O)[C@H](O[C@@H]3[C@@H](O)[C@H](N)C[C@H](N)[C@H]3O[C@H]3O[C@H](CO)[C@@H](O)[C@H](O)[C@H]3N)O[C@@H]2CO)[C@H](N)[C@@H](O)[C@@H]1O [paromomycin] |  |  |  |  | IC50 (Cryptosporidium): 450 µM
CC(C)=CCC/C(C)=C\COC(=O)NC(=O)C12CC3CC(CC(C3)C1)C2 [GMG-1-09, (Z)-3,7-Dimethylocta-2,6-dien-1-yl (adamantane-1-carbonyl)carbamate] |  |  |  |  | IC50 at 48 h (Cytotoxicity assay [2]): 450 µM; IC50 T. gondii (anti-Toxoplasma IC50) (T. gondii; YFP-expressing RH tachyzoites in HFF cells, 48 h of culture): not potent; inhibition at 20 µM (C. parvum; Cryptosporidium parvum, HCT-8, read-out: Inhibition of C. parvum growth): ~70%; selectivity ratio at 72 h (C. parvum; human, Selectivity index (SI) = Cytotoxicity IC50/Anti-parasitic IC50, HCT-8 cytotoxicity IC50 / anti-Cryptosporidium IC50): ~14
